# Bioassay records from PubChem BioAssay.
# Shown are actives, neighbours in structure and some others; about 3.5% of the full set was active somewhere.
# PAFAH1B3 FP inh: PAFAH1B3 enzyme inhibitors, primary screen, biochemical, fluorescence polarization, human. Platelet-activating factor acetylhydrolase IB subunit alpha1 (Homo sapiens), Q15102. recombinant PAFAH1B3, FP-rhodamine probe. inhibition, % at 3.39 µM. 340,000 compounds, 0.28% hits. AID 492972, 2010;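 active means inhibition above the screen-wide average of all tested compounds plus 3 SD, cut at about 25% in these data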;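 further: 0% = enzyme with DMSO only and 100% = wells lacking PAFAH1B3 protein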
# Target sequence (Q15102 whole entry, looked up): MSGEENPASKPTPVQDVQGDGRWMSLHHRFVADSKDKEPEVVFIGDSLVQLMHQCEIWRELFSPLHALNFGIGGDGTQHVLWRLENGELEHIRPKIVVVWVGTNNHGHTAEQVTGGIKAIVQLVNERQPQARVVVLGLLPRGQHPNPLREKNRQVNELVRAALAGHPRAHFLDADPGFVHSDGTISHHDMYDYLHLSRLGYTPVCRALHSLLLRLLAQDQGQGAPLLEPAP
# pPAFAH inh: pPAFAH enzyme inhibitors, primary screen, biochemical, fluorescence polarization, human. Platelet-activating factor acetylhydrolase (Homo sapiens), Q13093. 330,000 compounds, 1.5% hits. inhibition, % at 3.39 µM. recombinant pPAFAH, FP-rhodamine probe fluorescence polarization;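 active means inhibition above the mean inhibition across the screen plus 3 SD, cut at about 25% in these data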;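 further: inhibitors block binding of the rhodamine activity-based probe so polarization drops; 0% = enzyme with DMSO and 100% = wells lacking pPAFAH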
# Apaf1 inhib: inhibitors of human Apaf-1 apoptosome, primary screen, biochemical, DEVD-Rh110 fluorescence, uHTS; Apoptotic protease-activating factor 1 (Homo sapiens), O14727; reconstituted apoptosome caspase-3 activity; inhibition, % at 20 µM; 330,000 compounds, 0.71% hits; active means inhibition of at least 40% at 20 µM;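 further: plate controls were DMSO wells for no effect and DEVD-CHO caspase inhibitor wells for full effect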
#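 Assay system: Apoptosome proteins | Medium: pH 7.5 Hepes buffer with CHAPS, BSA, DTT | Also added: Cytochrome c and DEVD-Rh110 substrate | Times: 30 min plus 50 min, RT | Detection: Rhodamine 110 fluorescence at Ex 480/Em 540 nm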
# PAFAH1B2 FP inh: PAFAH1B2 enzyme inhibitors, primary screen, biochemical, fluorescence polarization, human | Platelet-activating factor acetylhydrolase IB subunit alpha2 (Homo sapiens), P68402 | recombinant PAFAH1B2, FP-rhodamine activity probe | inhibition, % at 3.39 µM | 340,000 compounds, 1.2% hits | AID 492953, 2010;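 active means inhibition above the mean of all tested compounds plus 3 SD, cut at about 24% in these data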;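 further: 0% = enzyme with DMSO and 100% = wells lacking PAFAH1B2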
# Target sequence (P68402 whole entry, looked up): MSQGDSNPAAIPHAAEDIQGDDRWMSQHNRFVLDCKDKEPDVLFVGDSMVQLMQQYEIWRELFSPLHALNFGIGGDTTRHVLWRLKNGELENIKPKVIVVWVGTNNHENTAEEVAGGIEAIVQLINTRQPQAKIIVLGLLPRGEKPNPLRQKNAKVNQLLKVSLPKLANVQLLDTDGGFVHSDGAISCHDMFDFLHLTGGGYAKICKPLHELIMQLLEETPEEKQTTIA
# PAFAH2 FP inh: PAFAH2 enzyme inhibitors, primary screen, biochemical, fluorescence polarization, human; Platelet-activating factor acetylhydrolase 2, cytoplasmic (Homo sapiens), Q99487; recombinant PAFAH2, FP-rhodamine activity probe; inhibition, % at 3.39 µM; 340,000 compounds, 0.99% hits; AID 492956, 2010;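 active means inhibition above the mean over all tested compounds plus 3 SD, cut at about 30% in these data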;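 further: inhibitors block probe labeling of enzyme so polarization drops; 0% = enzyme with DMSO and 100% = wells lacking PAFAH2 protein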
# PREPL inhibitor: PREPL enzyme inhibitors, primary screen, biochemical, fluorescence polarization; recombinant PREPL, fluorescence polarization activity-based probe; inhibition, % at 5.96 µM; AID 2751, 2010; Prolyl endopeptidase-like (Homo sapiens), Q4J6C6; 320,000 compounds, 0.68% hits;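 further: 0% = enzyme with DMSO and 100% = wells lacking enzyme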
# PREPL confirm: human PREPL enzyme inhibitors, confirmation, biochemical, fluorescence polarization | 2,000 compounds, 67% hits | shares compounds with PREPL inhibitor | inhibition, % at 5.96 µM | AID 2803, 2010 | recombinant PREPL, fluorescence polarization activity probe;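 further: 0% = protein with DMSO and 100% = wells lacking protein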
# pPAFAH confirm: pPAFAH (PLA2G7) enzyme inhibitors, confirmation, biochemical, fluorescence polarization, human; AID 463230, 2010; inhibition, % at 3.39 µM; shares compounds with pPAFAH inh; 2,300 compounds, 72% hits; recombinant pPAFAH, FP-Rh probe fluorescence polarization;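 active means mean inhibition of the triplicate above the hit cutoff set for the earlier primary screen, cut at about 25% in these data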;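 further: 0% = enzyme with DMSO and 100% = wells lacking pPAFAH enzyme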
# Apaf-1 inh conf: Apaf-1 inhibitors, single-dose retest, confirmation, biochemical, fluorescence, DEVD-Rh110, 20 µM | reconstituted apoptosome, caspase-3 DEVD-Rh110 fluorescence | inhibition, % at 20 µM | shares compounds with Apaf1 inhib | 1,800 compounds, 25% hits;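 active means mean inhibition of at least 40% at 20 µM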;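 further: plate controls were DMSO wells for no effect and DEVD-CHO caspase inhibitor control wells for full effect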
# Rh110 interf inh: Rh110 fluorescence interference by putative Apaf-1 inhibitors, confirmation, artefact control for Apaf-1 inhibitor project, biochemical, 20 µM. shares compounds with Apaf1 inhib. quenched caspase reaction. activation (fluorescence interference), % at 20 µM. 1,800 tested, under 10 active;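 active means signal rise of 40% or more at 20 µM, treated as a fluorescence artifact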
# Apaf1 inh interf: fluorescence interference of Apaf-1 inhibitor hits, dose response, artefact control for Apaf-1 inhibitor project. shares compounds with Apaf1 inhib. IC50, µM. AID 588538, 2011. 460 tested, under 10 active. fluorescence interference counterscreen, Apaf-1 assay format; call rule not given here
# Active calls of the source: *; x = no result given. Unless noted, no stated cut-off is given here; in the data, active means inhibition above about 43%; inactive means the rest.
SMILES,PAFAH1B3 FP inh,pPAFAH inh,Apaf1 inhib,PAFAH1B2 FP inh,PAFAH2 FP inh,PREPL inhibitor,PREPL confirm,Apaf-1 inh conf,Rh110 interf inh,others
CC(C)[C@H](CN1CCC[C@H]1CN1C(N)=NC[C@H]1C(C)C)N1C[C@@H](Cc2ccccc2)N(CCCC2CCCC2)C1=N,0,-2,63*,5,2,61*,59*,6,0,
CC(=O)Nc1ccc(S(=O)(=O)NC2=C(N3CCN(c4ccc(F)cc4)CC3)C(=O)c3ccccc3C2=O)cc1,18,7,64*,6,14,59*,74*,64*,4,Apaf1 inh interf=>100
Nc1ccc2c(c1)C(=O)C(=O)c1ccccc1-2,76*,15,98*,25*,62*,61*,53*,99*,2,Apaf1 inh interf=>100
O=C(N/C(=C/c1cccc([N+](=O)[O-])c1)C(=O)N1CCOCC1)c1ccccc1Br,6,-5,7,5,-4,8,x,x,x,
COc1ccc(/C=N/Nc2cc(C)nc3ccc(OC)cc23)c(OC)c1,9,12,43*,-2,3,89*,81*,0,7,
CCCCNc1c(-c2ccc(SC(C)CC)cc2)nc2cnccn12 (centres undefined),27*,34*,60*,13,18,59*,55*,46*,33,Apaf1 inh interf=>100
CCN(CC)S(=O)(=O)c1cccc(NC(=O)COC(=O)c2cncc(Br)c2)c1,4,8,12,0,-2,3,x,x,x,
CCC[C@@H](CN1CCC[C@H]1CN1C(N)=NC[C@@H]1Cc1ccccc1)N1C[C@@H]([C@H](C)CC)N(CCc2ccc(Cl)c(Cl)c2)C1=N,17,-4,67*,0,1,43*,31,9,2,
O=C(C1CC(=O)N(c2ccc(F)cc2)C1)N1CCCCC1 (centres undefined),2,-5,10,3,-4,-9,x,x,x,
CCC(=O)Nc1nnc(S(=O)(=O)N(C)c2cc(C)cc(C)c2)s1,16,x,10,4,9,x,x,x,x,
COc1ccc(CNC(=O)C(C)Sc2ccc(S(=O)(=O)N3CCOCC3)cn2)cc1 (centres undefined),5,x,-1,7,2,x,x,x,x,
CC(C)C[C@@H](C(=O)NC1CCN(Cc2ccccc2)CC1)N1C(=O)N2CCc3c([nH]c4ccccc34)[C@@]2(C)C1=O,8,3,45*,-1,-5,44*,33,17,-1,
C=CCON1C(=O)C(=O)N(OCC=C)[C@H]2CCCC[C@H]21,x,3,-18,x,x,-5,x,x,x,
CC(=O)Oc1ccccc1C(=O)C=Cc1cccc([N+](=O)[O-])c1,-3,x,x,-4,-2,x,x,x,x,
CCC(C)(C)NC(=O)/C=C/c1ccc(OC)c(S(=O)(=O)N2CCOCC2)c1,4,2,-3,6,0,11,x,x,x,
